For 13 compounds, EC50 results are on record in ChEMBL document CHEMBL3868627, “Radical scavenging and antibacterial activity of caffemides against gram positive, gram negative and clinical drug resistance bacteria” (Bioorg Med Chem Lett, 2016).

The nature of the assay: Antioxidant activity assessed as DPPH free radical scavenging activity measured after 30 mins by spectrophotometry. It counts as functional. In short, it runs like this: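 DPPH radical scavenging in ethanolic solution with a final DPPH concentration of 100 µM. Absorbance read at 517 nm. Percent inhibition = (A control − A test)/A control, where the control is DPPH without sample. The inhibition-versus-concentration plot gives EC50, the concentration giving a 50% drop in absorbance. Mean ± S.D. of three independent trials.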
Background: Loss of DPPH colour is used to gauge radical scavenging.
Broadly, the EC50 is the concentration needed to bring the measured effect to its halfway point. In the case of `O=C(/C=C/c1ccc(O)c(O)c1)Nc1ccc(F)cc1`, the EC50 was 24.1 µM. The same measure for `O=C(/C=C/c1ccc(O)c(O)c1)Nc1cc(Cl)c(O)c(Cl)c1`: 5.51 µM. The same measure for `O=C(/C=C/c1ccc(O)c(O)c1)NCCc1c[nH]c2ccccc12`: 58.8 µM.

For the compound `Cc1cc([N+](=O)[O-])ccc1NC(=O)/C=C/c1ccc(O)c(O)c1`, the EC50 stood at 13.2 µM. The same measure for `O=C(/C=C/c1ccc(O)c(O)c1)Nc1ccccc1`: 52.6 µM; for `CC(=O)c1cccc(NC(=O)/C=C/c2ccc(O)c(O)c2)c1`: 10.6 µM; for `O=C(/C=C/c1ccc(O)c(O)c1)Nc1ccccc1Sc1ccccc1`: 27 µM. To VITAMIN E belongs 50.9 µM; to `O=C(O)/C=C/c1ccc(O)c(O)c1` [CAFFEIC ACID], 30.9 µM; to `O=C(/C=C/c1ccc(O)c(O)c1)Nc1ccc2ccccc2c1`, 47.3 µM. To `O=C(/C=C/c1ccc(O)c(O)c1)Nc1ccc([N+](=O)[O-])cc1` belongs 7.21 µM. Regarding `CC(C)(C)c1ccc(O)c(NC(=O)/C=C/c2ccc(O)c(O)c2)c1`, the EC50 was found to be 11.9 µM. To `Nc1ccc(NC(=O)/C=C/c2ccc(O)c(O)c2)cc1` belongs 36 µM.
